Measurements as given in ChEMBL document CHEMBL1156295, “In vitro and in vivo photocytotoxicity of boron dipyrromethene derivatives for photodynamic therapy” (J Med Chem, 2010).
The source made the active and inactive calls. The rule behind the calls is not given here.

Key:
[1] = Cellular uptake in human HSC2 cells assessed as intracellular localization in to cytoplasmic membrane at 100 nM by spinning disk confocal microscopy; assay type: ADME, cell-based; settings: hsc-2, 0.1 µM
In short: (§1)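 HSC-2 cells grown on glass coverslips, co-incubated at room temperature for 15–30 min with compound plus probe: ER-Tracker 100 nM, LysoTracker 500 nM or Rh123 100 nM. Rinsed in PBS. XY sections at 0.2 μm imaged; excitation 330–385 nm for ER/Lyso probes, 460–490 nm for Rh123, 520–550 nm for photosensitizer.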

HSC-2 [2] = assay: Induction of apoptosis in human HSC2 cells irradiated with 4.1 J/cm^2 broad spectrum light assessed as apoptotic cells at 0.5 uM after 16 hrs of irradiation by annexin V-FITC staining; assay type: functional
In short: (§2)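 HSC-2 cells at 50% confluency in dishes, treated 2 h, then irradiated (4.1 J/cm2 broad spectrum) or kept dark. At intervals, floating and trypsinized cells pooled, washed in cold PBS, resuspended at 1 × 10^6 cells/mL in binding buffer. Stained 15 min in the dark at room temperature with annexin V-FITC and propidium iodide. 1 × 10^4 cells read by flow cytometry (FL1, FL3).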

[3] = Cellular uptake in human HSC2 cells assessed as intracellular localization in to endoplasmic reticulum labeled with ER-tracker blue-white DPX dye at 100 nM by spinning disk confocal microscopy; assay type: ADME, cell-based; settings: hsc-2, 0.1 µM; in short: as §1
[4] = Cellular uptake in human HSC2 cells assessed as intracellular localization in to nuclear membrane at 100 nM by spinning disk confocal microscopy; assay type: ADME, cell-based; settings: hsc-2, 0.1 µM; in short: as §1
Gallus gallus [5] = species on record: Gallus gallus; assay: Antiangiogenic activity against chicken chorioallantoic membrane irradiated with 20 to 40 J/cm^2 assessed as induction of vascular occlusion at 3.5 to 7 nmol/embryo; assay type: functional, tissue-based
In short: (§3)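 Fertilized chicken eggs incubated at 37 °C, 65% humidity. On EDD-9, single iv bolus into the main CAM vessel in cremophor EL 5%, EtOH 5% in saline. One minute later, a 0.02 cm2 site with 5–100 μm vessels irradiated at 510–560 nm, 40 mW/cm2 (or left dark). After 24 h, FITC-dextran/Indian ink angiography and damage scoring per Lange et al.; at least 10 embryos, mean ± SEM.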

HSC-2 [6] = assay: Cell cycle arrest in human HSC2 cells irradiated with 4.1 J/cm^2 broad spectrum light assessed as accumulation at sub-G1 phase at 0.25 uM after 8 hrs by flow cytometry relative to control; assay type: functional
In short: (§4)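 HSC-2 cells given compound for 2 h, then irradiated with broad-spectrum light (or kept dark). Floating plus trypsinized adherent cells collected at set times after irradiation. Fixed in 70% ice-cold ethanol overnight at 4 °C, then stained 30 min with 20 μg/mL RNase A and 1 μM SYTOX Green. 1 × 10^4 cells read by flow cytometry (488 nm laser, FL1 530/30).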

HSC-2 [7] = assay: Cell cycle arrest in human HSC2 cells irradiated with 4.1 J/cm^2 broad spectrum light assessed as accumulation at G2/M phase at 0.25 uM after 2 hrs by flow cytometry relative to control; assay type: functional; in short: as §4
[8] = Cytotoxicity against human HK1 cells after 24 hrs by MTT assay; assay type: functional, cell-based; settings: HK-1, 24 h
In short: (§5)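 HL60 at 15000 cells/well; HSC-2 and HK1 at 3000 cells/well, adhered overnight; phenol-red-free medium with 10% FBS. Compound tested at 0.001–100.0 μM from DMSO stock; controls 0.01% DMSO. After 2 h, irradiated with broad-spectrum light at 6.8 mW/cm2, or dark. After 24 h, MTT 4 h at 37 °C, formazan in DMSO, A570. Three determinations, mean ± SD.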

HSC-2 [9] = assay: Induction of apoptosis in human HSC2 cells irradiated with 4.1 J/cm^2 broad spectrum light assessed as apoptotic cells at 0.5 uM after 12 hrs of irradiation by annexin V-FITC staining; assay type: functional; in short: as §2
HSC-2 [10] = assay: Induction of apoptosis in human HSC2 cells irradiated with 4.1 J/cm^2 broad spectrum light assessed as viable cells at 0.5 uM after 4 hrs of irradiation by annexin V-FITC staining; assay type: functional; settings: HSC-2, light or radiation study, read-out: Activity; in short: as §2
[11] = Cellular uptake in human HSC2 cells assessed as intracellular localization in to lysosome labeled with lyso-tracker DND22 dye at 100 nM by spinning disk confocal microscopy; assay type: ADME, cell-based; settings: hsc-2, 0.1 µM; in short: as §1
HSC-2 [12] = assay: Cell cycle arrest in human HSC2 cells irradiated with 4.1 J/cm^2 broad spectrum light assessed as accumulation at G1 phase at 0.25 uM after 12 hrs by flow cytometry relative to control; assay type: functional; in short: as §4
HSC-2 [13] = assay: Cell cycle arrest in human HSC2 cells irradiated with 4.1 J/cm^2 broad spectrum light assessed as accumulation at G2/M phase at 0.25 uM after 6 hrs by flow cytometry relative to control; assay type: functional; in short: as §4
HSC-2 [14] = assay: Cell cycle arrest in human HSC2 cells in dark assessed as accumulation at sub-G1 phase at 0.25 uM after 12 hrs by flow cytometry relative to control; assay type: functional; in short: as §4
HSC-2 [15] = assay: Cell cycle arrest in human HSC2 cells irradiated with 4.1 J/cm^2 broad spectrum light assessed as accumulation at G1 phase at 0.25 uM after 4 hrs by flow cytometry relative to control; assay type: functional; in short: as §4
HSC-2 [16] = assay: Induction of apoptosis in human HSC2 cells irradiated with 4.1 J/cm^2 broad spectrum light assessed as apoptotic cells at 0.5 uM after 4 hrs of irradiation by annexin V-FITC staining; assay type: functional; in short: as §2
HSC-2 [17] = assay: Induction of apoptosis in human HSC2 cells irradiated with 4.1 J/cm^2 broad spectrum light assessed as apoptotic cells at 0.5 uM after 24 hrs of irradiation by annexin V-FITC staining; assay type: functional; in short: as §2
HSC-2 [18] = assay: Cell cycle arrest in human HSC2 cells irradiated with 4.1 J/cm^2 broad spectrum light assessed as accumulation at sub-G1 phase at 0.25 uM after 6 hrs by flow cytometry relative to control; assay type: functional; in short: as §4
HSC-2 [19] = assay: Cell cycle arrest in human HSC2 cells irradiated with 4.1 J/cm^2 broad spectrum light assessed as accumulation at G1 phase at 0.25 uM after 2 hrs by flow cytometry relative to control; assay type: functional; in short: as §4
HSC-2 [20] = assay: Cell cycle arrest in human HSC2 cells irradiated with 4.1 J/cm^2 broad spectrum light assessed as accumulation at G1 phase at 0.25 uM after 8 hrs by flow cytometry relative to control; assay type: functional; in short: as §4
HL-60 [21] = assay: Phototoxicity against human HL60 cells irradiated with 4.1 J/cm^2 broad spectrum light treated 2 hrs before irradiation measured after 24 hrs by MTT assay; assay type: functional, cell-based; settings: HL-60, light or radiation study; in short: as §5
HSC-2 [22] = assay: Induction of apoptosis in human HSC2 cells irradiated with 4.1 J/cm^2 broad spectrum light assessed as viable cells at 0.5 uM after 12 hrs of irradiation by annexin V-FITC staining; assay type: functional; settings: HSC-2, light or radiation study, read-out: Activity; in short: as §2
HL-60 [23] = assay: Cytotoxicity against human HL60 cells after 24 hrs by MTT assay; assay type: functional, cell-based; settings: HL-60, 24 h; in short: as §5
HSC-2 [24] = assay: Induction of apoptosis in human HSC2 cells in dark assessed as apoptotic cells at 0.5 uM after 24 hrs by annexin V-FITC staining; assay type: functional; in short: as §2
Gallus gallus [25] = species on record: Gallus gallus; assay: Antiangiogenic activity against chicken chorioallantoic membrane in dark assessed as induction of vascular occlusion at 3.5 to 7 nmol/embryo; assay type: functional, tissue-based; in short: as §3
HSC-2 [26] = assay: Induction of apoptosis in human HSC2 cells irradiated with 4.1 J/cm^2 broad spectrum light assessed as viable cells at 0.5 uM after 16 hrs of irradiation by annexin V-FITC staining; assay type: functional; settings: HSC-2, light or radiation study, read-out: Activity; in short: as §2

For `CC1=C(I)C(C)=[N+]2C1=C(CCC(=O)O)c1c(C)c(I)c(C)n1[B-]2(F)F`, the Activity [1] was “Not Active”, the Activity (HSC-2 [2]) was 47.4% and the Drug uptake [3] was “Active”. For the same molecule, the Activity [4] was “Not Active”, the Activity (Gallus gallus [5]) was “Active” and the Activity (HSC-2 [6]) was 4.4%. The Activity (HSC-2 [7]) was 39.8%, the IC50 [8] was 55.8 µM and the Activity (HSC-2 [9]) was 20.7%. For the same molecule, the viability at 0.5 µM (HSC-2 [10]) was 91.3%, the Drug uptake [11] was “Active” and the Activity (HSC-2 [12]) was 44.1%. The Activity (HSC-2 [13]) was 55.5%, the Activity (HSC-2 [14]) was 3.8% and the Activity (HSC-2 [15]) was 33.8%. For the same molecule, the Activity (HSC-2 [16]) was 8.7%, the Activity (HSC-2 [17]) was 89.9% and the Activity (HSC-2 [18]) was 3.9%. The Activity (HSC-2 [19]) was 46.3%, the Activity (HSC-2 [20]) was 30.3% and the IC50 (HL-60 [21]) was 0.045 µM. It also gave a viability at 0.5 µM (HSC-2 [22]) of 79.3%, an IC50 (HL-60 [23]) of over 100 µM and an Activity (HSC-2 [24]) of 3%. The Activity (Gallus gallus [25]) was “inactive” and the viability at 0.5 µM (HSC-2 [26]) was 52.6%.
